From ChEMBL document CHEMBL2346529, “The human Aurora kinase inhibitor danusertib is a lead compound for anti-trypanosomal drug discovery via target repurposing” (Eur J Med Chem, 2013)
pEC50: −log10 of the molar value. The source made the active and inactive calls. No cut-off for these calls is given here.

How the values were obtained:
[1] = tested on: Trypanosoma brucei brucei; assay: Antitrypanosomal activity against bloodstream form of Trypanosoma brucei brucei Lister 427 90-13 assessed as inhibition of growth in log phase at 1 uM after 48 hrs by Cell Titer Blue end-point assay; assay type: functional; settings: Lister 427 90-13, 48 h
Summary of the method: (§1)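 Log-phase bloodstream-form cells were seeded at 1×10^5 cells/mL and exposed to compound at a single concentration (0.2% DMSO) for 48 h (4 doublings). AnTat1.1A cells were grown in HMI-9 with 10% FBS and 10% Serum Plus. 90-13 cells were grown in HMI-9 with G418 (2.5 μg/mL) and hygromycin B (5 μg/mL). Cells were pelleted and incubated 3 h at 37°C with CellTiter-Blue. Fluorescence was read at 560/590 nm, background-subtracted and normalized to DMSO controls.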

MOLT-4 = assay: Cytotoxicity against human MOLT4 cells assessed as inhibition of cell growth after 4 days by Cell Titer Blue end-point assay; assay type: cell-based; settings: MOLT-4, 96 h
Summary of the method: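 MOLT-4 cells in RPMI 1640 with 20% FBS were seeded at 5×10^4 cells/mL and grown 24 h before inhibitor was added. There were 8 concentrations in triplicate, spanning 50 nM to 30 μM final. Treatment lasted 4 days, then CTB was added for 3 h at 37°C. Fluorescence was read at 560Ex/590Em, with cell-free background subtracted and DMSO-only wells taken as 100%. EC50 was fitted from inhibition curves.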

[2] = tested on: Trypanosoma brucei brucei; assay: Antitrypanosomal activity against bloodstream form of Trypanosoma brucei brucei AnTat1.1A assessed as inhibition of growth in log phase at 10 uM after 48 hrs by Cell Titer Blue end-point assay; assay type: functional; summary of the method: as §1
[3] = tested on: Trypanosoma brucei rhodesiense; assay: Antitrypanosomal activity against bloodstream form of Trypanosoma brucei rhodesiense YTat1.1 assessed as inhibition of growth in log phase after 48 hrs by Cell Titer Blue end-point assay; assay type: functional, organism-based; settings: YTat1.1, 48 h
Summary of the method: (§2)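 Dose-response: at least 8 final concentrations (50 nM–8 μM, 0.2% DMSO), each in triplicate, on log-phase bloodstream-form cells at 1×10^5 cells/mL. Incubation was 48 h at 37°C, 5% CO2, followed by a 3 h CellTiter-Blue fluorescence read with background subtracted. EC50 was derived from inhibition curves. YTat1.1 was culture-adapted from rat blood in HMI-9 with FBS and Serum Plus; its data come from 2–3 independent experiments. 90-13 was grown in HMI-9 with G418 and hygromycin B.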

[4] = tested on: Trypanosoma brucei brucei; assay: Antitrypanosomal activity against bloodstream form of Trypanosoma brucei brucei assessed as inhibition of growth in log phase at 1 uM after 48 hrs by Cell Titer Blue end-point assay; settings: read-out: GI
[5] = tested on: Trypanosoma brucei brucei; assay: Antitrypanosomal activity against bloodstream form of Trypanosoma brucei brucei Lister 427 90-13 assessed as inhibition of growth in log phase at 10 uM after 48 hrs by Cell Titer Blue end-point assay; assay type: functional; settings: Lister 427 90-13, 48 h; summary of the method: as §1
[6] = Selectivity ratio of EC50 for human MOLT4 cells to EC50 for bloodstream form of Trypanosoma brucei rhodesiense YTat1.1; assay type: ADME, cell-based, MOLT-4; settings: read-out: Ratio EC50
Summary of the method: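 Ratio of MOLT-4 EC50 to YTat1.1 EC50. MOLT-4 cells were grown in RPMI 1640 with 20% FBS, seeded at 5×10^4 cells/mL and grown 24 h before compound was added. Treatment used 8 triplicate concentrations between 50 nM and 30 μM for 4 days, followed by a 3 h CellTiter-Blue read at 37°C. The parasite EC50 came from a 48 h CellTiter-Blue dose-response (50 nM–8 μM).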

[7] = tested on: Trypanosoma brucei brucei; assay: Antitrypanosomal activity against bloodstream form of Trypanosoma brucei brucei AnTat1.1A assessed as inhibition of growth in log phase at 1 uM after 48 hrs by Cell Titer Blue end-point assay; assay type: functional; summary of the method: as §1
[8] = tested on: Trypanosoma brucei brucei; assay: Antitrypanosomal activity against bloodstream form of Trypanosoma brucei brucei Lister 427 90-13 assessed as inhibition of growth in log phase after 48 hrs by Cell Titer Blue end-point assay; assay type: functional, organism-based; settings: Lister 427 90-13, 48 h; summary of the method: as §2
Trypanosoma brucei = assay: Inhibition of NH3-AU1 epitope-tagged recombinant Trypanosoma brucei AUK1 expressed in procyclic form trypanosome AnTat1.1 assessed as decrease in myelin basic protein phosphorylation at 500 nM preincubated for 5 mins by pull down assay in presence of [gamma-32P]ATP
Summary of the method: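 AU1-tagged TbAUK1 came from procyclic AnTat1.1 cells pretreated with 16 μM MG132 for 3 h. Lysate was pre-cleared and immunoprecipitated overnight at 4°C on AU1 beads. Bead kinase was mixed with 160 μg myelin basic protein in Hepes/KCl/NaF/MgCl2/DTT buffer, pH 7.4, with drug preincubated 5 min. Reactions were started with 8 μM ATP plus [γ-32P]ATP and run 30 min at 30°C. Products were read by SDS-PAGE autoradiography.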

Compound	inhibition at 1 µM [1] [%]	pEC50 (MOLT-4)	inhibition at 10 µM [2] [%]	pEC50 [3]	inhibition of growth at 1 µM [4] [%]	inhibition at 10 µM [5] [%]	selectivity ratio [6]	inhibition at 1 µM [7] [%]	pEC50 [8]	inhibition (Trypanosoma brucei)
COC(C(=O)N1Cc2[nH]nc(NC(=O)c3ccc(N4CCN(C)CC4)cc3)c2C1)c1ccccc1 (racemic)	15	5.38	97	6.21	> 60	25	6.8	77		
Cc1[nH]c2ccccc2c1CC(=O)N1Cc2[nH]nc(NC(=O)c3ccc(N4CCN(C)CC4)cc3)c2C1	34		98	5.92	> 60	63	1	62		
CN1CCN(c2ccc(C(=O)Nc3n[nH]c4c3CN(C(=O)Cc3ccc(F)c(F)c3)C4)cc2)CC1	29		98			53		18		
CN1CCN(c2ccc(C(=O)Nc3n[nH]c4c3CN(C(=O)Cc3cc(F)cc(F)c3)C4)cc2)CC1	37	6.20	98	6.04	> 60	99	0.7	98	6.23	
CN1CCN(c2ccc(C(=O)Nc3n[nH]c4c3CN(C(=O)CC3CC(=O)c5ccccc53)C4)cc2)CC1 (racemic)	27		79			35		34		
Cc1cc(C)cc(CC(=O)N2Cc3[nH]nc(NC(=O)c4ccc(N5CCN(C)CC5)cc4)c3C2)c1	26	5.35	99	5.98	> 60	100	4.3	85	5.59	
CC(C)C(C(=O)N1Cc2[nH]nc(NC(=O)c3ccc(N4CCN(C)CC4)cc3)c2C1)c1ccccc1 (racemic)	62		99	6.40	> 60	100	6.3	99	6.17	
CN1CCN(c2ccc(C(=O)Nc3n[nH]c4c3CN(C(=O)Cc3c(F)ccc(F)c3F)C4)cc2)CC1	14	5.65	98	6.49	> 60	77	6.9	52		
CN1CCN(c2ccc(C(=O)Nc3n[nH]c4c3CN(C(=O)Cc3cccc(Cl)c3)C4)cc2)CC1	33	5.40	98	6.24	> 60	98	6.9	35	6.07	
Cc1ccc(C(C)C(=O)N2Cc3[nH]nc(NC(=O)c4ccc(N5CCN(C)CC5)cc4)c3C2)cc1 (racemic)	19	5.26	100	6.07	> 60	100	6.4	19		
CN1CCN(c2ccc(C(=O)Nc3n[nH]c4c3CN(C(=O)Cc3c(F)cc(F)cc3F)C4)cc2)CC1	41		100			72		23		
Cc1nc(C)c(CC(=O)N2Cc3[nH]nc(NC(=O)c4ccc(N5CCN(C)CC5)cc4)c3C2)s1	6		35			12		13		
CN1CCN(c2ccc(C(=O)Nc3n[nH]c4c3CN(C(=O)Cc3cccc5ccccc35)C4)cc2)CC1	26	4.85	98	6.21	> 60	100	23	82		
CN1CCN(c2ccc(C(=O)Nc3n[nH]c4c3CN(C(=O)Cc3cc(F)cc(F)c3F)C4)cc2)CC1	26	5.64	99	5.70	> 60	94	1.2	44		
Cc1nc(CC(=O)N2Cc3[nH]nc(NC(=O)c4ccc(N5CCN(C)CC5)cc4)c3C2)cs1	8		53			14		23		
CN1CCN(c2ccc(C(=O)Nc3n[nH]c4c3CN(C(=O)Cc3c(F)cccc3F)C4)cc2)CC1	32		97			66		20		
CN1CCN(c2ccc(C(=O)Nc3n[nH]c4c3CN(C(=O)Cc3ccc(F)cc3F)C4)cc2)CC1	40		98			62		6		
CN1CCN(c2ccc(C(=O)Nc3n[nH]c4c3CN(C(=O)Cc3cc(F)ccc3F)C4)cc2)CC1	37		98			97		6		
CCS(=O)(=O)Nc1ccc2c(c1)/C(=C(/Nc1ccc(CN3CCCCC3)cc1)c1ccccc1)C(=O)N2										Active
Cc1ccc(C)c(CC(=O)N2Cc3[nH]nc(NC(=O)c4ccc(N5CCN(C)CC5)cc4)c3C2)c1	18	5.58	99	5.92	> 60	100	2.2	34		
